Laboratory results taken from ChEMBL document CHEMBL1132701, “Orally active isoxazoline glycoprotein IIb/IIIa antagonists with extended duration of action” (J Med Chem, 1999).
pIC50, pKd: −log10 of the molar value. Values belong to the compound of their own block, whether it stands above or below them.

Legend:
[1] = biological target: Integrin alpha-5/beta-1 (Homo sapiens) (UniProt P05556+P08648); experiment: Inhibitory activity against alpha5-beta1 integrin at 10 uM
[2] = species: Homo sapiens; experiment: The compound was tested for their ability to inhibit ADP-stimulated platelet aggregation in human platelet rich plasma; assay type: functional
How it was run: (§1)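 IC50 for inhibition of ADP-induced aggregation in human platelet-rich plasma, determined in three donors.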

[3] = biological target: Integrin alpha-V/beta-5 (Homo sapiens) (UniProt P06756+P18084); experiment: Inhibitory activity against alphaV-beta5 integrin at 10 uM; assay type: protein-complex assay
[4] = system: Canis familiaris; experiment: Inhibition of ex vivo platelet aggregation in dogs after 24 hr of administration of oral dose of 0.1 mg/kg; assay type: functional; settings: Canis lupus familiaris
[5] = biological target: Integrin alpha-IIb/beta-3 (Canis familiaris); experiment: Dissociation constant for unactivated Fibrinogen Receptor
[6] = species: Canis familiaris; experiment: The compound was tested for their ability to inhibit ADP-stimulated platelet aggregation in dog platelet rich plasma; assay type: functional; settings: Canis lupus familiaris
[7] = system: Canis familiaris; experiment: Inhibition of ex vivo platelet aggregation in dogs after 6 hr of administration of oral dose of 0.1 mg/kg; settings: Canis lupus familiaris
[8] = biological target: Integrin alpha-IIb/beta-3 (Canis familiaris); experiment: Dissociation constant for activated Fibrinogen Receptor
[9] = biological target: Integrin alpha-V/beta-3 (Homo sapiens, UniProt P05106+P06756); experiment: Inhibitory activity against […] integrin; assay type: protein-complex assay
Chain of Integrin alpha-V/beta-3 (P05106 27-788 limits assumed): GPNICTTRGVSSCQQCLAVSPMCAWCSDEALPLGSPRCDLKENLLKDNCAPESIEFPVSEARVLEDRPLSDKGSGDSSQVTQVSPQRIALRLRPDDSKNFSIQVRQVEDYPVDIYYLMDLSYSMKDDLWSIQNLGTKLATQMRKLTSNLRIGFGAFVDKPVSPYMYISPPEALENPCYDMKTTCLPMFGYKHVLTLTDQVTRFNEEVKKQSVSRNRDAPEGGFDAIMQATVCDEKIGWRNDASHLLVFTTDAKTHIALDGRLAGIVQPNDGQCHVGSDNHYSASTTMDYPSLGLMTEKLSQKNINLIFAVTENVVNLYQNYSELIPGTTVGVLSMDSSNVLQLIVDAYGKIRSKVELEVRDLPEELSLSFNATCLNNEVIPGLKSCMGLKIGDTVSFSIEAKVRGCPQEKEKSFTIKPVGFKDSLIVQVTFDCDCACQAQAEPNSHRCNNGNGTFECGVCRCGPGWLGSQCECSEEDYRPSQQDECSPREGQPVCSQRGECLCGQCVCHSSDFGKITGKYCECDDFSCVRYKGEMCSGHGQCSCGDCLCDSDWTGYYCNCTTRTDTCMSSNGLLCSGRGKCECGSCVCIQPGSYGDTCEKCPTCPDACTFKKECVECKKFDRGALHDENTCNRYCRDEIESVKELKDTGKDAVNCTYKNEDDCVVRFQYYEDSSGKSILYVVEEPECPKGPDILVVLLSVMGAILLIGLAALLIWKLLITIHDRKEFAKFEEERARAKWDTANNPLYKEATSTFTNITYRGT
Chain of Integrin alpha-V/beta-3 (P06756 31-889 limits assumed): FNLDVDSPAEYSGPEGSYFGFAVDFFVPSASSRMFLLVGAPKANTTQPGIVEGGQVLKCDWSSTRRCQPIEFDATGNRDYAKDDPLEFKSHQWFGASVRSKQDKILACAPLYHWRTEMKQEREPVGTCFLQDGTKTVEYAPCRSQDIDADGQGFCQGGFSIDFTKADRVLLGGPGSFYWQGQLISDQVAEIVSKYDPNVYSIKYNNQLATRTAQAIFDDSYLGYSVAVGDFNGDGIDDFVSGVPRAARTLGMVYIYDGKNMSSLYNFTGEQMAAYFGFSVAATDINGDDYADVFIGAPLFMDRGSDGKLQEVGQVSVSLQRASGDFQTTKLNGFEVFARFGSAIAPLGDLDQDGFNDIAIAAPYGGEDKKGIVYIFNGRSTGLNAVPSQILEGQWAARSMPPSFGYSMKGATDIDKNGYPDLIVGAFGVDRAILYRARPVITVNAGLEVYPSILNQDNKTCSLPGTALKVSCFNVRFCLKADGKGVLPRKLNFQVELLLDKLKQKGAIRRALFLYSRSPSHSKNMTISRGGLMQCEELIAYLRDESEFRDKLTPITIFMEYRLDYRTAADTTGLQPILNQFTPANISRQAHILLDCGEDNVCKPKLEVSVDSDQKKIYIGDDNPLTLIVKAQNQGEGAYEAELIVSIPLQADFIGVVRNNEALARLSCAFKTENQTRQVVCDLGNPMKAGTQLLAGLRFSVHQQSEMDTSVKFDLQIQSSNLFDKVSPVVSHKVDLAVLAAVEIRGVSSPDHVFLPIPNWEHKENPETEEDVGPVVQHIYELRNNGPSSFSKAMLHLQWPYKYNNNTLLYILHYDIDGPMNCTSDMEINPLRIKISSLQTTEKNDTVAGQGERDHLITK
Chain of Integrin alpha-V/beta-3 (P06756 891-1048 limits assumed): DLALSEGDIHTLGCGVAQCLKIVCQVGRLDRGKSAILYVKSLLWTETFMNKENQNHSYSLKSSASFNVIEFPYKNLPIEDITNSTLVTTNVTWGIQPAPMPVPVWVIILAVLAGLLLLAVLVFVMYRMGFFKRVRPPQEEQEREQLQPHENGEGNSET

[10] = system: Canis familiaris; experiment: Inhibition of ex vivo platelet aggregation in dogs after 1 hr of administration of oral dose of 0.1 mg/kg; assay type: functional; settings: Canis lupus familiaris
[11] = biological target: Integrin alpha-4/beta-1 (Homo sapiens, UniProt P05556+P13612); experiment: Inhibitory activity against alpha4-beta1 integrin; assay type: protein-complex assay
Chain of Integrin alpha-4/beta-1 (P05556 whole entry): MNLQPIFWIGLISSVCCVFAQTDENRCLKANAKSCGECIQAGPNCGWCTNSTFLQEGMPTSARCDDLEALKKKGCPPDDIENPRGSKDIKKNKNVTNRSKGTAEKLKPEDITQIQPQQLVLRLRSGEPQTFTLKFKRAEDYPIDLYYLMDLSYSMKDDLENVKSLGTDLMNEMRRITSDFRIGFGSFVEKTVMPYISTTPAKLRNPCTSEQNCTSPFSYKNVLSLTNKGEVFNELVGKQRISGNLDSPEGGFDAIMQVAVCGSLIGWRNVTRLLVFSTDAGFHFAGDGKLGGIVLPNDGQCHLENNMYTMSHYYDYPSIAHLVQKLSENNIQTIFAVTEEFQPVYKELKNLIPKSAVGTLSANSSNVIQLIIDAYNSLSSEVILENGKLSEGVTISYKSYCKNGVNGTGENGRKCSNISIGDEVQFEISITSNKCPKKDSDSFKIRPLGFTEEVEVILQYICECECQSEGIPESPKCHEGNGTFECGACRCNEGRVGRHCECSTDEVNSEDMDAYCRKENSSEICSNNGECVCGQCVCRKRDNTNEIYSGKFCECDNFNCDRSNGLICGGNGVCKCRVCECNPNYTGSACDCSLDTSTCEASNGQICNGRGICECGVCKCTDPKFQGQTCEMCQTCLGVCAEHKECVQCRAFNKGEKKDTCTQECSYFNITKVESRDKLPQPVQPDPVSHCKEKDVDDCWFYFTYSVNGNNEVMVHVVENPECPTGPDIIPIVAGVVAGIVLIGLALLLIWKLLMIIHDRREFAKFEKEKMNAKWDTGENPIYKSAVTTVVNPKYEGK
Chain of Integrin alpha-4/beta-1 (P13612 whole entry): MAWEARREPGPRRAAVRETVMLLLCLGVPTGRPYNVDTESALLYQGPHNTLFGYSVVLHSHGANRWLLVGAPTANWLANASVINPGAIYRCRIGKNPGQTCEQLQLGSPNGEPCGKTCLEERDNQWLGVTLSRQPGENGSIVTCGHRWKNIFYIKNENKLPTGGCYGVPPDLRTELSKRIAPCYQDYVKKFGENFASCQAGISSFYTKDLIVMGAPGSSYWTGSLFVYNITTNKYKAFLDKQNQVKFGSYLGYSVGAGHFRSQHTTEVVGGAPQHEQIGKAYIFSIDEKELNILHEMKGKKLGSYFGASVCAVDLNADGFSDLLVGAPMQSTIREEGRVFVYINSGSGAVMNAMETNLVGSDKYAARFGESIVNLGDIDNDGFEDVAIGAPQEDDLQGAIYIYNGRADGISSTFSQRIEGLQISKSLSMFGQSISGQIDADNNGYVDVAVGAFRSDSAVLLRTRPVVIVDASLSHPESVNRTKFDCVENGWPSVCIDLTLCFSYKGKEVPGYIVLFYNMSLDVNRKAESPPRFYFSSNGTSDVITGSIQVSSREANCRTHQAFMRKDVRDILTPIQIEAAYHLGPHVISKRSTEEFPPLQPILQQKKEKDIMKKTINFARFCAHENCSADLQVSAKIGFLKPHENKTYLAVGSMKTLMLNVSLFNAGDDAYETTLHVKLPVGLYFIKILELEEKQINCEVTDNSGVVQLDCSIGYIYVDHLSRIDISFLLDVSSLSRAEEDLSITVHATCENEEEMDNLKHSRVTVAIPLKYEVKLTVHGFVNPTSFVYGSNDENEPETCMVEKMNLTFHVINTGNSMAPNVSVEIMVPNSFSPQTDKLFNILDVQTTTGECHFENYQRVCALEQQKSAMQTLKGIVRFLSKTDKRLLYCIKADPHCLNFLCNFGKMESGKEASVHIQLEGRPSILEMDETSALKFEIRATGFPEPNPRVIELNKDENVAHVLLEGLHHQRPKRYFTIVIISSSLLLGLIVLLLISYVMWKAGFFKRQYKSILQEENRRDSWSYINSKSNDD

[12] = biological target: Integrin alpha-IIb/beta-3 (Canis familiaris); experiment: Dissociation constant for unactivated Fibrinogen Receptor; remark: listed apart in the source
[13] = system: Canis familiaris; experiment: Inhibition ex vivo platelet aggregation by the compound in dogs after 24 hr of administration of oral dose of 0.3 mg/kg; settings: Canis lupus familiaris
[14] = biological target: Integrin alpha-IIb/beta-3 (Canis familiaris); experiment: Dissociation constant for unactivated Fibrinogen Receptor; remark: listed apart in the source
[15] = system: Canis familiaris; experiment: Inhibition ex vivo platelet aggregation by the compound in dogs after 5 hr of administration of iv bolus dose of 0.025 mg/kg; assay type: functional; settings: Canis lupus familiaris
How it was run: (§2)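 Dogs received an iv bolus, mostly 0.025 mg/kg, with some tested at 0.05 mg/kg. Blood was sampled at 1, 5 and 24 h postdose. Ex vivo platelet aggregation was stimulated with ADP (100 μM) and reported as % inhibition; n = 2.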

[16] = system: Canis familiaris; experiment: Inhibition ex vivo platelet aggregation by the compound in dogs after 6 hr of administration of oral dose of 0.3 mg/kg; settings: Canis lupus familiaris
[17] = system: Canis familiaris; experiment: Inhibition of ex vivo platelet aggregation by the compound in dogs after 1 hr of administration of iv bolus dose of 0.025 mg/kg; assay type: functional; settings: Canis lupus familiaris
How it was run: as §2

[18] = species: Homo sapiens; experiment: The compound was tested against free acid of DMP 754 to inhibit ADP-stimulated platelet aggregation in human platelet rich plasma; assay type: functional
How it was run: as §1

[19] = biological target: Integrin alpha-IIb/beta-3 (Canis familiaris); experiment: Dissociation constant for activated Fibrinogen Receptor; remark: listed apart in the source
[20] = species: Canis familiaris; experiment: The compounds were tested for their ability to inhibit ADP-stimulated platelet aggregation in dog platelet rich plasma; assay type: functional; settings: Canis lupus familiaris
[21] = system: Canis familiaris; experiment: Inhibition ex vivo platelet aggregation by the compound in dogs after 1 hr of administration of oral dose of 0.3 mg/kg; settings: Canis lupus familiaris
[22] = system: Canis familiaris; experiment: Compounds having IC50 values less than 100 nM in the PRP assay were assessed for their ability to inhibit ex vivo platelet aggregation in dogs after 5 hr of administration of iv bolus dose of 0.025 mg/kg; assay type: functional; settings: Canis lupus familiaris
How it was run: as §2

[23] = system: Canis familiaris; experiment: Inhibition of ex vivo platelet aggregation in dogs after 24 hr of administration of iv bolus dose of 0.025 mg/kg; assay type: functional; settings: Canis lupus familiaris
How it was run: as §2

[24] = system: Canis familiaris; experiment: Inhibition of ex vivo platelet aggregation in dogs after 24 hr of administration of oral dose of 0.1 mg/kg; settings: Canis lupus familiaris
[25] = system: Canis familiaris; experiment: Inhibition of ex vivo platelet aggregation in dogs after 6 hr of administration of oral dose of 0.1 mg/kg; settings: Canis lupus familiaris; remark: listed apart in the source
[26] = system: Canis familiaris; experiment: Inhibition of ex vivo platelet aggregation in dogs after 1 hr of administration of oral dose of 0.1 mg/kg; settings: Canis lupus familiaris

SMILES: Cc1noc(C)c1S(=O)(=O)N[C@@H](CNC(=O)C[C@H]1CC(c2ccc(C(=N)N)cc2)=NO1)C(=O)O
inhibition [1]: < 5% | pIC50 [2]: 7.54 | inhibition [3]: < 15% | inhibition in vivo at 0.1 mg/kg [4]: 75% | pKd [5]: 9.05 | pIC50 [6]: 7.64 | inhibition in vivo at 0.1 mg/kg [7]: 88% | pKd [8]: 9.22 | pIC50 [9]: < 5.00 | inhibition in vivo at 0.1 mg/kg [10]: 54% | pIC50 [11]: < 4.00

SMILES: Cc1noc(C)c1S(=O)(=O)N[C@H](CNC(=O)C[C@@H]1CC(c2ccc(C(=N)N)cc2)=NO1)C(=O)O
pKd [12]: 6.60 | pIC50 [2]: 6.92 | pIC50 [6]: 6.77 | pKd [8]: 6.73

SMILES: CCCCOC(=O)N[C@@H](CNC(=O)C[C@H]1CC(c2ccc(C(=N)N)cc2)=NO1)C(=O)OC [ROXIFIBAN]
inhibition in vivo at 0.3 mg/kg [13]: 11% | pKd [14]: 8.63 | inhibition in vivo at 0.025 mg/kg [15]: 38% | inhibition in vivo at 0.3 mg/kg [16]: 76% | inhibition in vivo at 0.025 mg/kg [17]: 100% | pIC50 [18]: 7.30 | pKd [19]: 8.55 | pIC50 [20]: 7.57 | inhibition in vivo at 0.3 mg/kg [21]: 54%

SMILES: Cn1cnc(S(=O)(=O)N[C@@H](CNC(=O)CC2CC(c3ccc(C(=N)N)cc3)=NO2)C(=O)O)c1 (stereo partly specified)
pIC50 [2]: 6.96

SMILES: Cc1noc(C)c1S(=O)(=O)N[C@H](CNC(=O)C[C@H]1CC(c2ccc(C(=N)N)cc2)=NO1)C(=O)O
pKd [12]: 7.62 | pIC50 [2]: 7.64 | pIC50 [6]: 7.60 | pKd [8]: 8.23

SMILES: CC(C)NS(=O)(=O)N[C@@H](CNC(=O)CC1CC(c2ccc(C(=N)N)cc2)=NO1)C(=O)O (stereo partly specified)
pIC50 [2]: 7.29

SMILES: CCCS(=O)(=O)N[C@@H](CNC(=O)CC1CC(c2ccc(C(=N)N)cc2)=NO1)C(=O)O (stereo partly specified)
pIC50 [2]: 7.77

SMILES: Cc1noc(C)c1S(=O)(=O)N[C@@H](CNC(=O)C[C@@H]1CC(c2ccc(C(=N)N)cc2)=NO1)C(=O)O
pIC50 [2]: 7.54 | pKd [5]: 8.43 | pIC50 [6]: 7.68 | pKd [8]: 8.57

SMILES: Cc1cccc(S(=O)(=O)N(C)[C@@H](CNC(=O)C[C@H]2CC(c3ccc(C(=N)N)cc3)=NO2)C(=O)O)c1
pIC50 [2]: 7.02

SMILES: Cc1cccc(S(=O)(=O)N[C@@H](CNC(=O)C[C@@H]2CC(c3ccc(C(=N)N)cc3)=NO2)C(=O)O)c1 [listing 2 of 2 here]
inhibition in vivo at 0.025 mg/kg [23]: 16%

SMILES: CC(C)CNS(=O)(=O)N[C@@H](CNC(=O)CC1CC(c2ccc(C(=N)N)cc2)=NO1)C(=O)O (stereo partly specified)
pIC50 [2]: 7.28

SMILES: N=C(N)c1ccc(C2=NOC(CC(=O)NC[C@H](NS(=O)(=O)c3ccccc3C(F)(F)F)C(=O)O)C2)cc1 (stereo partly specified)
inhibition in vivo at 0.025 mg/kg [23]: 45%

Continued, in another order:

pIC50 [2]: 6.85
SMILES: N=C(N)c1ccc(C2=NOC(CC(=O)NC[C@H](NS(=O)(=O)c3ccc4ccccc4c3)C(=O)O)C2)cc1 (stereo partly specified)

pIC50 [2]: 6.92
SMILES: N=C(N)c1ccc(C2=NOC(CC(=O)NC[C@H](NS(=O)(=O)c3cccc(C(F)(F)F)c3)C(=O)O)C2)cc1 (stereo partly specified)

pIC50 [2]: 7.26
SMILES: N=C(N)c1ccc(C2=NOC(CC(=O)NC[C@H](NS(=O)(=O)c3cccc4ccccc34)C(=O)O)C2)cc1 (stereo partly specified)

pIC50 [2]: 7.39
SMILES: Cc1ccccc1S(=O)(=O)N[C@@H](CNC(=O)CC1CC(c2ccc(C(=N)N)cc2)=NO1)C(=O)O (stereo partly specified)
inhibition in vivo at 0.025 mg/kg [22]: 97% | inhibition in vivo at 0.025 mg/kg [23]: 99%

pIC50 [2]: 7.14
SMILES: N=C(N)c1ccc(C2=NOC(CC(=O)NC[C@H](NS(=O)(=O)c3cnn(-c4ccccc4)c3)C(=O)O)C2)cc1 (stereo partly specified)

pIC50 [2]: 6.89
SMILES: Cc1ccccc1S(=O)(=O)N[C@@H](CNC(=O)C[C@H]1CC(c2ccc(C(=N)N)cc2)=NO1)C(=O)O
inhibition in vivo at 0.1 mg/kg [24]: 65% | inhibition in vivo at 0.1 mg/kg [25]: 92% | inhibition in vivo at 0.1 mg/kg [26]: 39%

pIC50 [2]: 7.44
SMILES: Cc1nc(C)c(S(=O)(=O)N[C@@H](CNC(=O)CC2CC(c3ccc(C(=N)N)cc3)=NO2)C(=O)O)s1 (stereo partly specified)
inhibition in vivo at 0.025 mg/kg [22]: 54% | inhibition in vivo at 0.025 mg/kg [23]: 8%

pIC50 [2]: 7.46
SMILES: Cc1cccc(S(=O)(=O)N[C@@H](CNC(=O)C[C@@H]2CC(c3ccc(C(=N)N)cc3)=NO2)C(=O)O)c1 [listing 1 of 2 here]

pIC50 [2]: 6.77
SMILES: N=C(N)c1ccc(C2=NOC(CC(=O)NC[C@H](NS(=O)(=O)c3ccc(C(F)(F)F)cc3)C(=O)O)C2)cc1 (stereo partly specified)

pIC50 [2]: 7.15
SMILES: N=C(N)c1ccc(C2=NOC(CC(=O)NC[C@H](NS(=O)(=O)NCCc3ccccc3)C(=O)O)C2)cc1 (stereo partly specified)
